Assay [1] relates to Meyerozyma guilliermondii. As to the kind of experiment: Antifungal activity against Candida guilliermondii CLY 346 after 24 hrs by NCCLS broth microdilution method. It counts as functional. Particulars: CLY 346, 24 h. In general terms: In broth dilution the organism is exposed to a series of concentrations in liquid medium.
The test system of assay [2] is Nakaseomyces glabratus. The assay is described as follows: Antifungal activity against Candida glabrata MY 1381 after 24 hrs by NCCLS broth microdilution method. It counts as functional. Particulars: MY 1381, 24 h.
In assay [3] the test system is Candida albicans. The assay is described as follows: Antifungal activity against Candida albicans MY 1055 after 24 hrs by NCCLS broth microdilution method. It counts as functional. Particulars: MY 1055, 24 h.
For assay [4], the system named is Candida albicans. The assay is described as follows: Ratio of MIC for Candida albicans 7 harboring cytochrome b G37D mutant to MIC for wild type Candida albicans. It counts as functional.
Assay [5] has as its system Candida tropicalis. The assay is described as follows: Antifungal activity against Candida tropicalis MY 1012 after 40 hrs by NCCLS broth microdilution method. It counts as functional. Particulars: MY 1012, 40 h.
A short description of assay [6]: Inhibition of Saccharomyces cerevisiae MY 2141 electron transport protein complex 1/3 using glycerol-3-phosphate as substrate assessed as decrease in oxygen consumption measured for 3 mins.
The subject of assay [7] is Candida albicans. The assay is described as follows: Antifungal activity against Candida albicans MY 1055 infected in DBA/2 mouse assessed as reduction in kidney fungal burden at 50 mg/kg, po bid administered 2 days post infection measured after 4 days relative to vehicle-treated control. It counts as functional, organism-based. Set-up: dose 50 mg/kg. The procedure, abridged: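 DBA/2 mice infected intravenously with 5.4 × 10⁴ cfu of C. albicans MY1055. Dosed orally twice daily for 2 days in 10% aqueous DMSO at 50, 25, 12.5 and 6.25 mg/kg. Kidney Candida burden determined 4 days after infection and compared with vehicle-treated controls by Excel t test (p < 0.05). ED90 is the dose giving 90% reduction of kidney C. albicans.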

Assay [8] concerns Saccharomyces cerevisiae. As to the kind of experiment: Antifungal activity against Saccharomyces cerevisiae MY 2141 assessed as inhibition of whole cell oxygen consumption at 0.003 ug/mL after 15 mins. It counts as functional. Particulars: MY 2141, 0.25 h.
For assay [9], the system named is Candida albicans. As to the kind of experiment: Ratio of MIC for Candida albicans 5 harboring cytochrome b G37S mutant to MIC for wild type Candida albicans. It counts as functional.
Assay [10] deals with Aspergillus fumigatus. As to the kind of experiment: Antifungal activity against Aspergillus fumigatus MF 5668 after 24 hrs by NCCLS broth microdilution method. It counts as functional. Particulars: MF 5668, 24 h.
In assay [11] the test system is Candida albicans. As to the kind of experiment: Ratio of MIC for Candida albicans 13 harboring cytochrome b G37C mutant to MIC for wild type Candida albicans. It counts as functional.
The subject of assay [12] is Candida albicans. As to the kind of experiment: Ratio of MIC for Candida albicans 16 harboring cytochrome b Q22E mutant to MIC for wild type Candida albicans. It counts as functional.
The subject of assay [13] is Candida albicans. The assay is described as follows: Ratio of MIC for Candida albicans 15 harboring cytochrome b G37S mutant to MIC for wild type Candida albicans. It counts as functional.
Assay [14] deals with Saccharomyces cerevisiae. As to the kind of experiment: Antifungal activity against Saccharomyces cerevisiae MY 2141 in glycerol-based medium after 24 hrs by NCCLS broth microdilution method. It counts as functional. Particulars: MY 2141, 24 h.
Assay [15] in a line: Selectivity ratio of IC50 for bovine NADH:cytochrome c oxidoreductase to IC50 for Saccharomyces cerevisiae MY 2141 NADH:cytochrome c oxidoreductase.
For assay [16], the system named is Meyerozyma guilliermondii. As to the kind of experiment: Antifungal activity against Candida guilliermondii CLY 308 after 24 hrs by NCCLS broth microdilution method. It counts as functional. Particulars: CLY 308, 24 h.
The subject of assay [17] is Candida albicans. As to the kind of experiment: Ratio of MIC for Candida albicans 6 harboring cytochrome b G37S mutant to MIC for wild type Candida albicans. It counts as functional.
The subject of assay [18] is Candida albicans. As to the kind of experiment: Ratio of MIC for Candida albicans 3 harboring cytochrome b G37D mutant to MIC for wild type Candida albicans. It counts as functional.
Assay [19] can be described thus: Inhibition of Saccharomyces cerevisiae MY 2141 cytochrome b-c1 complex Qn site in ubiquinol:Cytochrome c reductase.

Here are results for one compound from ChEMBL document CHEMBL2177002, “Antifungal spectrum, in vivo efficacy, and structure-activity relationship of ilicicolin h” (ACS Med Chem Lett, 2012).

A word on the MIC: it is the least concentration at which growth counts as inhibited. The IC50 is the concentration that gives 50% inhibition. A word on the inhibition: it is the change of the read-out against control, counted positive when it falls.

Values after ≈ are worked out from the molar mass of the structure shown. Active and inactive are the calls of the source. The calls are words filed in the database; no cut-off is given here.

Consider `C/C=C/[C@@H]1[C@H]2C[C@@H](C)CC[C@@H]2C(C)=C[C@H]1C(=O)c1c(O)c(-c2ccc(O)cc2)c[nH]c1=O` [ILICICOLIN H], for which the MIC in assay [1] worked out at 0.01 µg/mL (≈ 0.0231 µM); in assay [2] it was 0.01 µg/mL (≈ 0.0231 µM); in [3], 0.04 µg/mL (≈ 0.0923 µM); in assay [5] it was 0.01 µg/mL (≈ 0.0231 µM); in assay [10], 0.08 µg/mL (≈ 0.185 µM); in [14], 0.012 µg/mL (≈ 0.0277 µM). Besides, the lowest concentration to inhibit growth in [16] (MIC) was 0.01 µg/mL (≈ 0.0231 µM). Moreover, the Ratio in assay [4], in assay [9], in assay [11], in assay [12], in assay [13] and in [17] was 250 in each case. Further, the Ratio in [18] came to 250. For the same compound, the IC50 in assay [6] came to 0.02 µg/mL (≈ 0.0461 µM); in assay [19], 3 nM. For the same compound, the outcome in [7] was Active. For the same compound, the inhibition at 0.003 µg/mL in assay [8] is 100%. Moreover, the Ratio IC50 in [15] is above 70.
